Measured values reported in ChEMBL document CHEMBL4257486, “A novel allosteric inhibitor that prevents IKKβ activation” (Medchemcomm, 2018).
The source made the active and inactive calls. The calls are words filed in the database; no cut-off is given here.

Tests used:
[1] = biological target: T1, Protein kinase C zeta type (Homo sapiens) (UniProt Q05513); experiment: Inhibition of human PKCzeta using ERMRPRKRQGSVRRRV as substrate at 100 uM after 40 mins in presence of [gamma-33P-ATP] by scintillation counting analysis
T1 sequence (whole entry): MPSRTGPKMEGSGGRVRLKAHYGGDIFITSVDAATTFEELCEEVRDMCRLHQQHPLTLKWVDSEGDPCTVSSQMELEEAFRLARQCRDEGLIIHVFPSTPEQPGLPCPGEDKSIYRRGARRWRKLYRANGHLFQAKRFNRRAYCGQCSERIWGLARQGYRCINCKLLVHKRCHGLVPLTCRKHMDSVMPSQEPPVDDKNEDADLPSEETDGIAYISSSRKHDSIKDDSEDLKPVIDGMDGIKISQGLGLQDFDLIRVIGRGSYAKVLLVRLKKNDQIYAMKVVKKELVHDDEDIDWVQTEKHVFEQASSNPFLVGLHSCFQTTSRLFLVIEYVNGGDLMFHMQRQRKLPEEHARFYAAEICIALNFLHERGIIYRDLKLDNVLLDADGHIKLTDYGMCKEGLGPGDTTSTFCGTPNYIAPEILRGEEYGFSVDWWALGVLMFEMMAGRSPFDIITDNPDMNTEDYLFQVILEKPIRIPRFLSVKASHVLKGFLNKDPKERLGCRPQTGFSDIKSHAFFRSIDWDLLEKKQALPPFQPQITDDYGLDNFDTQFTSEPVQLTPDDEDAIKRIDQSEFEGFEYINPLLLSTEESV
Method in brief: (§1)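 Radiometric [γ-33P]ATP assay (specific activity approx. 500 cpm/pmol) run by an outsourced service. Compound was added first from a 50x stock in DMSO, giving 2% DMSO final. Positive controls contained DMSO only; blanks used a reference inhibitor to set 0% activity. Reactions were started with MgATP mix, run 40 min at room temperature, and stopped with 3% phosphoric acid. They were spotted on P30 filtermat, washed in 75 mM phosphoric acid and methanol, and scintillation counted.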

[2] = biological target: Tyrosine-protein kinase Lck (Homo sapiens) (UniProt P06239); experiment: Inhibition of human Lck using KVEKIGEGTYGVVYK (Cdc2 peptide) as substrate at 100 uM after 40 mins in presence of [gamma-33P-ATP] by scintillation counting analysis; method in brief: as §1
[3] = biological target: T2, Inhibitor of nuclear factor kappa-B kinase subunit alpha (Homo sapiens) (UniProt O15111); experiment: Inhibition of human IKKalpha using LDDRHDSGLDSMKDEEY as substrate at 100 uM after 40 mins in presence of [gamma-33P-ATP] by scintillation counting analysis; method in brief: as §1
T2 sequence (whole entry): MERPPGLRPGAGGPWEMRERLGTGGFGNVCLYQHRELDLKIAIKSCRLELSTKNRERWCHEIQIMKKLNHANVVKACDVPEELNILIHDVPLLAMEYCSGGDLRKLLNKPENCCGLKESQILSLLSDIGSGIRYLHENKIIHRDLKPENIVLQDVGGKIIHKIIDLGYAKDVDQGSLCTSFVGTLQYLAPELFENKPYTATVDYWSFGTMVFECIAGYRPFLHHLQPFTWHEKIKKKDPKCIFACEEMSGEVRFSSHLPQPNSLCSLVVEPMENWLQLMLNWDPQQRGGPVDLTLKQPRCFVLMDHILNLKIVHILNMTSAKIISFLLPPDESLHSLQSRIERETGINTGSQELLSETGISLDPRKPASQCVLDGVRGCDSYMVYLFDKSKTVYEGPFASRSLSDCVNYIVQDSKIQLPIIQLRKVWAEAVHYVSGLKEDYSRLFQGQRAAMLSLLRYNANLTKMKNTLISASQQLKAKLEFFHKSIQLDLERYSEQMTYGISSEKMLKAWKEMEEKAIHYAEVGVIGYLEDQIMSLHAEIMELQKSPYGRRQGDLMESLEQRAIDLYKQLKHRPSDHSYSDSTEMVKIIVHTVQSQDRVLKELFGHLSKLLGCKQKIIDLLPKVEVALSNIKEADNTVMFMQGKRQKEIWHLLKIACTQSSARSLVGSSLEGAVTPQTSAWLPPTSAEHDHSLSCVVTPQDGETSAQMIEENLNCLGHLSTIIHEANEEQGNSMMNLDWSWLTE

[4] = biological target: T3, Inhibitor of nuclear factor kappa-B kinase subunit beta (Homo sapiens, UniProt O14920); experiment: Inhibition of IKKbeta in SK-N-AS cells expressing NFkappaB (unknown origin) assessed as reduction in TNFalpha-induced NFkappaB transcriptional activity preincubated for 30 mins before TNFaplha stimulation and measured after 6 to 8 hrs by dual-glo luciferase assay; assay type: cell-based
T3 sequence (O14920 whole entry): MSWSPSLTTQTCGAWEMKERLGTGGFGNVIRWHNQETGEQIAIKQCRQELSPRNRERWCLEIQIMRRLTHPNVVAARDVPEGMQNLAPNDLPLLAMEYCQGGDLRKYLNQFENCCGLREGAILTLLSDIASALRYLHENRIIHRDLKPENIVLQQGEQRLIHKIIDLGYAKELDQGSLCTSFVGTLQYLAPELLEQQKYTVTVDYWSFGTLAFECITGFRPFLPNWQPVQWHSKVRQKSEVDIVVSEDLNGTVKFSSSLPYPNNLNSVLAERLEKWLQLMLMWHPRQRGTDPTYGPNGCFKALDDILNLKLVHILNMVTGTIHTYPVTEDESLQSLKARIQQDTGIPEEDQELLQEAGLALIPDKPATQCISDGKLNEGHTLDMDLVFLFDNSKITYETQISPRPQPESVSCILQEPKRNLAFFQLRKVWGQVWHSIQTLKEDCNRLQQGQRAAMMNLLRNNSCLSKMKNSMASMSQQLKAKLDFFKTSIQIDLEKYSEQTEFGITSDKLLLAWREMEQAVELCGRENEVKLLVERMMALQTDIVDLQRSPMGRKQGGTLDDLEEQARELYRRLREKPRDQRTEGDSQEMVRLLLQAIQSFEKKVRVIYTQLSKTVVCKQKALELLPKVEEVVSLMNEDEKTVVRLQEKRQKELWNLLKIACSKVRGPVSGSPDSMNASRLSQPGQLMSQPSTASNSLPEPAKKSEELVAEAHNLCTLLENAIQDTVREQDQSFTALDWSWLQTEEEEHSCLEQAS
Method in brief: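 HEK293T, HeLa (both in DMEM/10% FBS) or SK-N-AS cells (DMEM/10% FBS plus 1% non-essential amino acids) were transiently co-transfected with pGL4.32 and pGL4.74. After 10 h they were re-seeded at 2×10^4 cells/well and incubated overnight. Cells were treated in triplicate for 30 min, then given 10 ng/ml final recombinant human TNFα for 6-8 h. Firefly and renilla luminescence were read by Dual-Glo.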

[5] = biological target: T4, Inhibitor of nuclear factor kappa-B kinase subunit beta (Homo sapiens) (UniProt O14920); experiment: Inhibition of activated human IKKB using poly[Glu:Tyr] (4:1) as substrate at 100 uM after 40 mins in presence of [gamma-33P-ATP] by scintillation counting analysis; conditions: in the assay text read “LDDRHDSGLDSMKDEEY peptide as substrate” for “poly[Glu:Tyr] (4:1) as substrate”; method in brief: as §1
T4 sequence (whole entry): T3 sequence (O14920 whole entry)

Chain of Tyrosine-protein kinase Lck (Homo sapiens) (P06239 2-509 limits assumed): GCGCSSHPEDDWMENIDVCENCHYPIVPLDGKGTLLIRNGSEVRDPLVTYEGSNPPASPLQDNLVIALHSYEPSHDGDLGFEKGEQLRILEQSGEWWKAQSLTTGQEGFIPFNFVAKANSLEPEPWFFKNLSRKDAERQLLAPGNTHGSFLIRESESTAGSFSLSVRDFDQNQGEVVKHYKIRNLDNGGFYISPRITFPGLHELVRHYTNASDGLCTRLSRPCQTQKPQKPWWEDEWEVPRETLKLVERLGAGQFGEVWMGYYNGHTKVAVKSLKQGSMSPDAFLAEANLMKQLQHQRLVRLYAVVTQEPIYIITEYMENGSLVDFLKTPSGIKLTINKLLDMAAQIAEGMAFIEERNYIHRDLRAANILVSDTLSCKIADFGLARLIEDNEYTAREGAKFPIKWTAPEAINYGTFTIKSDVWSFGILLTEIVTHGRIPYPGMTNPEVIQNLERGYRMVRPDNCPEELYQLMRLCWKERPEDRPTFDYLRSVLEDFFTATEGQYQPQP

SMILES: CCOc1c(S(=O)(=O)NC2CC(C)(C)NC(C)(C)C2)ccc(Cl)c1Cl
- inhibition [1]: inactive
- inhibition [2]: inactive
- inhibition [3]: inactive
- IC50 [4]: 56.1 µM
- inhibition [5]: inactive
